This is an account of results in ChEMBL document CHEMBL1137782, “Identification of peptide substrate and small molecule inhibitors of testis-specific serine/threonine kinase1 (TSSK1) by the developed assays” (J Med Chem, 2009).

Data set [1] addresses T1, Testis-specific serine/threonine-protein kinase 1 (Homo sapiens) (UniProt Q9BXA7).
T1 sequence (whole entry): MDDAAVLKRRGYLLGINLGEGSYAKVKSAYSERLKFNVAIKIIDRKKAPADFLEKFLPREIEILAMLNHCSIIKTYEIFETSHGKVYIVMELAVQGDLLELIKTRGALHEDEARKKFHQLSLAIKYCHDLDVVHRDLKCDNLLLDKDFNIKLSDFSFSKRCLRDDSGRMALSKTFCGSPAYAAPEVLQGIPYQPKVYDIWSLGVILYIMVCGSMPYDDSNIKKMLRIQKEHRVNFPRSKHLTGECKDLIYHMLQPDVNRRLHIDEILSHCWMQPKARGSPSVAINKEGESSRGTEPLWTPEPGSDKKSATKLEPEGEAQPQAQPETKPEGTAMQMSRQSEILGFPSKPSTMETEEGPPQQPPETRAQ
Kind of data set: Inhibition of TSSK1-catalyzed phosphorylation of AALVRQMSVAFFFK substrate at 20 uM by luminescent kinase assay. A digest of the protocol: (§1)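 Luminescent Kinase-Glo read-out of ATP left after reaction. Buffer 40 mM Tris-HCl, 20 mM MgCl2, 0.1 mg/mL BSA, 2 mM DTT. Final 0.5 μg/well TSSK1, 10 μM Pep8 peptide, 1.5 μM ATP. Incubated 2 h at 37 °C, then an equal volume of Kinase-Glo added for 10 min at room temperature before luminescence (RLU) reading. Controls lacked peptide or lacked TSSK1; staurosporine 100 μM as positive control.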

Data set [2] addresses T2, Testis-specific serine/threonine-protein kinase 1 (Homo sapiens, UniProt Q9BXA7).
T2 sequence (Q9BXA7 whole entry): T1 sequence (whole entry)
Kind of data set: Inhibition of TSSK1-catalyzed phosphorylation of AALVRQMSVAFFFK substrate by LC-MS based HTP assay in presence of Pep8-(O2). The method in brief: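 TSSK1 reaction at final 75 ng/well enzyme, 10 μM Pep8, 25 μM ATP in Tris-HCl/MgCl2/BSA/DTT buffer, 90 min at 37 °C. Acetonitrile quench carried 7 μM sulfone internal standard Pep8-P(O2). After 15000g spin, C18 HPLC-MS analysis. Pep8-P concentration calculated from its peak area relative to the internal standard using a normalization factor, and IC50 derived from that.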

Data set [3] deals with T2, Testis-specific serine/threonine-protein kinase 1. Kind of data set: Inhibition of TSSK1-catalyzed phosphorylation of AALVRQMSVAFFFK substrate by luminescent kinase assay. The method in brief:
as §1

The target is the same in data set [4]. Kind of data set: Inhibition of TSSK1-catalyzed phosphorylation of AALVRQMSVAFFFK substrate by LC-MS based HTP assay in absence of Pep8-(O2). The method in brief: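 End-point LC-MS read-out of phosphorylated Pep8 (Pep8-P). Reaction in 40 mM Tris-HCl, 20 mM MgCl2, 0.1 mg/mL BSA, 2 mM DTT with final 75 ng/well TSSK1, 10 μM Pep8, 25 μM ATP, run 90 min at 37 °C. Quenched with acetonitrile, spun 15000g 10 min, then analysed by C18 HPLC-MS using formic acid/acetonitrile gradient. IC50 taken from Pep8-P peak area with no internal standard.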

Substrate in data set [5]: CSCC[C@H](NC(=O)[C@H](CCC(N)=O)NC(=O)[C@H](CCCNC(=N)N)NC(=O)[C@@H](NC(=O)[C@H](CC(C)C)NC(=O)[C@H](C)NC(=O)[C@H](C)N)C(C)C)C(=O)N[C@@H](CO)C(=O)N[C@H](C(=O)N[C@@H](C)C(=O)N[C@@H](Cc1ccccc1)C(=O)N[C@@H](Cc1ccccc1)C(=O)N[C@@H](Cc1ccccc1)C(=O)N[C@@H](CCCCN)C(=O)O)C(C)C
Kind of data set: (§2) Activity at TSSK1 by Michaelis-Menten plot. The method in brief: (§3)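 Enzyme time courses quantified phosphorylated Pep8 by LC-MS. ATP was varied 3.13–200 μM with Pep8 at 30 μM, or Pep8 0–40 μM with ATP at 200 μM. Reactions were quenched with acetonitrile containing 7 μM sulfone internal standard. Initial velocities were taken in duplicate and fitted to Michaelis-Menten by nonlinear least squares.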

Substrate in data set [6]: Nc1ncnc2c1ncn2[C@@H]1O[C@H](COP(=O)(O)OP(=O)(O)OP(=O)(O)O)[C@@H](O)[C@H]1O
The description is as §2. The method in brief: as §3

Take `O=c1oc2cc(O)cc(O)c2c2c1CCCC2`: in data set [1], the inhibition (in general, the change of the read-out against control, counted positive when it falls) was more than 40%.
For the molecule `CC(C)c1nc2cc3c(cc2[nH]c1=O)nc(-c1ccc(C(=O)O)cc1)n3CCCc1ccccc1`, in data set [2], the IC50 (commonly the point on the concentration scale where inhibition reaches its midpoint) stood at 38 µM.
Regarding `O=C(c1ccc(-c2ccc(C(=O)C(O)O)cc2)cc1)C(O)O`, the IC50 in data set [3] turned out to be 43.2 µM. Further, the inhibition in data set [1] was more than 40%.
For the molecule `CC(=O)Nc1ccc(-c2nc3cc4[nH]c(=O)c(C)nc4cc3n2CCCc2ccccc2)cc1`, in data set [2], the IC50 came to 98 µM.
In the case of `O=C(c1ccc(-c2ccc(C(=O)C(O)S(=O)(=O)O)cc2)cc1)C(O)S(=O)(=O)O` (stereo not drawn), the figures for the IC50 in data set [3], in data set [4] and in data set [2] were 24.8 µM, 14.4 µM and 19.1 µM, respectively.
`CCCCCCCn1c(-c2ccc(O)c(O)c2)nc2cc3[nH]c(=O)c(C(C)C)nc3cc21`: the IC50 in data set [2] is 72 µM.
As for `Cc1c(Cc2ccccc2)c(=O)oc2cc(O)cc(O)c12`, the inhibition in data set [1] was more than 40%.
The same measure, in the same setting: the figure for `CC(C)C[C@H](CC(=O)N[C@H](CCC(N)=O)C(=O)O)NC(=O)c1cc(Cl)ccc1N` is more than 40%; for `C=CC(=O)Oc1cc(O)c2c(CCC)cc(=O)oc2c1` it is more than 40%.
For `CCCc1cc(=O)oc2cc3c(c(O)c12)C(=O)CC(C)O3` (stereo not drawn), half-maximal inhibition in data set [3] (IC50) was put at 38.7 µM. For the same molecule, in data set [1], the inhibition was more than 40%.
Turning to `CCCc1c(Cl)c(=O)oc2cc(O)cc(O)c12`, the inhibition in data set [1] is more than 40%.
`CCc1cc(=O)oc2cc3c(c(O)c12)C(=O)CC(C)O3` (stereo not drawn) displayed an inhibition in data set [1] of more than 40%.

B1: Testis-specific serine/threonine-protein kinase 1 (Homo sapiens), Q9BXA7 (protein)
chain: T1 sequence (whole entry)
Turning to B1, the Km (usually the substrate concentration at which the rate is half of its maximum) in data set [5] is 25.2 µM; in data set [6] it was 50.5 µM.
